Reference: publication PMC3263943 (Bioscience Reports, 2011)
pKd: −log10 of the molar value.

Assays:
human calmodulin (human) = human calmodulin (human) (UniProt P0DP23); experiment: native gel or EMSA
human CaM (calmodulin) = human CaM (calmodulin) (Homo sapiens, UniProt P0DP23); experiment: Native gel titration of CaM with peptide; type: binding; conditions: presence of calcium ions; from Kd,app by native gel densitometry
How it was run: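 Bacterially expressed CaM (E. coli Rosetta (DE3), calcium-dependent phenyl-Sepharose purification) held at 35 μM, calcium present, with synthetic IQ-motif peptide at 18–350 μM; incubated 1 h at 22°C. Native 15% polyacrylamide gel in Tris/glycine pH 8.8, Coomassie-stained. Fraction bound = complex band/(complex + free CaM), background-corrected densitometry. Means of three independent experiments fitted to hyperbolic binding equation; Kd,app ± S.E.M. from fit.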

pKd (human calmodulin (human))	Ranking of affinity for CaM (human CaM (calmodulin))	Substance
4.57	–	3IQ2, peptide of the second IQ-motif of human IQGAP3
4.12	–	3IQ3, peptide of the third IQ-motif of human IQGAP3
4.19	–	3IQ4, peptide of the fourth IQ-motif of human IQGAP3
–	followed by 3IQ4	Ac-KNVNSIVKIQAFFRARKAQDDYR-NH2 [3IQ4]
